What was measured:
[1] = target: T1, Prostaglandin G/H synthase 2 (Homo sapiens, UniProt P35354); assay: Inhibition of human recombinant COX2 by fluorescence assay
T1 sequence (P35354 whole entry): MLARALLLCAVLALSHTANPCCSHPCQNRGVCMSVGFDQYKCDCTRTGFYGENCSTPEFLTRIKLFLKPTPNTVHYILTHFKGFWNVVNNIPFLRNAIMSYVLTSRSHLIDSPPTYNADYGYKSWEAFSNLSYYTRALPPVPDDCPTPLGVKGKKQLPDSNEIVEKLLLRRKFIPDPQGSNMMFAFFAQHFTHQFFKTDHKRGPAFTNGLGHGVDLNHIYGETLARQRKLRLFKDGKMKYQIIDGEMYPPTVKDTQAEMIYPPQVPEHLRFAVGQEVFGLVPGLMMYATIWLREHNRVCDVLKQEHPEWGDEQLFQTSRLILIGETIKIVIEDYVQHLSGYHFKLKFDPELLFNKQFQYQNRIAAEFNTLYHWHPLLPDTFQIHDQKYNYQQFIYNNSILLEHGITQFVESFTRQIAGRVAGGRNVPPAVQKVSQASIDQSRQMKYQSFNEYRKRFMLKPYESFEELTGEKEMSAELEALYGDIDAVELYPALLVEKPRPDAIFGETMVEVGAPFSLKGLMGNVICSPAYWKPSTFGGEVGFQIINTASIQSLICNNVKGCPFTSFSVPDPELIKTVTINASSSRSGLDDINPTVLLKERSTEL

[2] = target: T2, Prostaglandin G/H synthase 1 (Ovis aries, UniProt P05979); assay: Inhibition of ovine COX1 by fluorescence assay
T2 sequence (P05979 whole entry): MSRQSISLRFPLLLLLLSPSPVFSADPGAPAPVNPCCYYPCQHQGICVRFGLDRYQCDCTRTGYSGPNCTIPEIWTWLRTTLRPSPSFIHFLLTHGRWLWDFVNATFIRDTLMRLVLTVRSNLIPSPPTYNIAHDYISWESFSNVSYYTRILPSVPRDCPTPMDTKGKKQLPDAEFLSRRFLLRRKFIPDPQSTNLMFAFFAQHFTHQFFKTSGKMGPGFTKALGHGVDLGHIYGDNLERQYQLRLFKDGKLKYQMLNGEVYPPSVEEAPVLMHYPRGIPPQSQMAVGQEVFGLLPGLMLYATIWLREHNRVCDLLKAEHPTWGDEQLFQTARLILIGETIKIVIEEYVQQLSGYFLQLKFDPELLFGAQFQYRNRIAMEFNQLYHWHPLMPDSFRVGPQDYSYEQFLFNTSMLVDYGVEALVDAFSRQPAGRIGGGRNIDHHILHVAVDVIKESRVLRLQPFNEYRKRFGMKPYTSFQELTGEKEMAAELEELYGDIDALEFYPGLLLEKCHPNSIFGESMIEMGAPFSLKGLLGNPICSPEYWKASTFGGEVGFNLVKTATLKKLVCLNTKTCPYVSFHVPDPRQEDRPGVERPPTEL
Outline: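 Ovine COX-1 tested in vitro with a fluorescent COX-1/COX-2 inhibitor screening kit. Each value is the mean of three determinations, with deviation from the mean under 10%.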

[3] = Selectivity index, ratio of IC50 for ovine COX1 to IC50 for human recombinant COX2
Outline: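 Ovine COX-1 and human recombinant COX-2 tested in parallel with a fluorescent COX inhibitor screening kit. […] The index is the COX-1 IC50 divided by the COX-2 IC50.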

Compound	IC50 [1]	IC50 [2]	Ratio IC50 [3]
NS(=O)(=O)c1ccc(-n2cc(-c3ccccc3)nn2)cc1	1.3 µM	> 100 µM	> 77
NS(=O)(=O)c1ccc(Cn2cc(-c3ccc(Cl)cc3)nn2)cc1	28 µM	> 100 µM	> 3.6
COc1ccc(-c2cn(Cc3ccc(S(N)(=O)=O)cc3)nn2)cc1	13 µM	> 100 µM	> 7.7
COc1ccc(-c2cn(CCc3ccc(S(N)(=O)=O)cc3)nn2)cc1	27 µM	> 100 µM	> 3.7
Cc1ccc(-c2cn(CCc3ccc(S(N)(=O)=O)cc3)nn2)cc1	3.4 µM	> 100 µM	> 29
NS(=O)(=O)c1ccc(Cn2cc(-c3ccccc3)nn2)cc1	6.5 µM	39 µM	6
NS(=O)(=O)c1ccc(CCn2cc(-c3ccc(Cl)cc3)nn2)cc1	0.17 µM	> 100 µM	> 588
NS(=O)(=O)c1ccc(CCn2cc(-c3ccc(F)cc3)nn2)cc1	1 µM	> 100 µM	> 100
Cc1ccc(-c2cn(Cc3ccc(S(N)(=O)=O)cc3)nn2)cc1	1.2 µM	> 100 µM	> 83
NS(=O)(=O)c1ccc(CCn2cc(-c3ccccc3)nn2)cc1	1.1 µM	> 100 µM	> 91

More lines, now with the values ahead:

IC50 [1]	IC50 [2]	Ratio IC50 [3]	Compound
13.5 µM	> 100 µM	> 7.4	NS(=O)(=O)c1ccc(-n2cc(-c3ccc(F)cc3)nn2)cc1
11 µM	> 100 µM	> 9.1	COc1ccc(-c2cn(-c3ccc(S(N)(=O)=O)cc3)nn2)cc1
1.5 µM	20 µM	13.3	NS(=O)(=O)c1ccc(Cn2cc(-c3ccc(F)cc3)nn2)cc1
14 µM	65 µM	4.6	Cc1ccc(-c2cn(-c3ccc(S(N)(=O)=O)cc3)nn2)cc1
1.3 µM	21 µM	16.1	NS(=O)(=O)c1ccc(-n2cc(-c3ccc(Cl)cc3)nn2)cc1

From ChEMBL document CHEMBL2396544, “1,4-Diaryl-substituted triazoles as cyclooxygenase-2 inhibitors: Synthesis, biological evaluation and molecular modeling studies” (Bioorg Med Chem, 2013)
